Tests used:
[1] = system: Hepatitis B virus; assay: Antiviral activity against Hepatitis B virus infected in human HepG2.2.15 cells assessed as inhibition of HBeAg secretion at 300 uM after 3 days by ELISA; assay type: functional; details: HepG2 2.2.15, 72 h
Method in brief: (§1)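 HepG2.2.15 cells (MEM, 10% FBS, 380 µg/ml G418) seeded at 1×10^5 cells/ml, held 24 h at 37 °C, then treated with various drug concentrations; medium with drug renewed every 3 d for up to 9 d. Culture medium sampled on days 3, 6 and 9, stored at -20 °C, and assayed for secreted antigen. Lamivudine as positive control; IC50 = 50% inhibition of secretion; means of at least two experiments.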

[2] = system: Hepatitis B virus; assay: Antiviral activity against Hepatitis B virus infected in human HepG2.2.15 cells assessed as inhibition of HBsAg secretion at 300 uM after 3 days by ELISA; assay type: functional; details: HepG2 2.2.15, 72 h; method in brief: as §1
[3] = system: Hepatitis B virus; assay: Antiviral activity against Hepatitis B virus infected in human HepG2.2.15 cells assessed as inhibition of HBeAg secretion at 150 uM after 9 days by ELISA; assay type: functional; details: HepG2 2.2.15, 216 h; method in brief: as §1
[4] = system: Hepatitis B virus; assay: Antiviral activity against Hepatitis B virus infected in human HepG2.2.15 cells assessed as inhibition of HBeAg secretion at 150 uM after 6 days by ELISA; assay type: functional; details: HepG2 2.2.15, 144 h; method in brief: as §1
[5] = system: Hepatitis B virus; assay: Antiviral activity against Hepatitis B virus infected in human HepG2.2.15 cells assessed as inhibition of HBsAg secretion at 150 uM after 3 days by ELISA; assay type: functional; details: HepG2 2.2.15, 72 h; method in brief: as §1
[6] = system: Hepatitis B virus; assay: Antiviral activity against Hepatitis B virus infected in human HepG2.2.15 cells assessed as cell survival at 37.5 uM after 9 days (reference value: 100%); assay type: functional; details: HepG2 2.2.15, 216 h
Method in brief: (§2)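 HepG2.2.15 cells (MEM, 10% FBS, 380 µg/ml G418, 37 °C, 5% CO2) seeded at 1×10^5 cells/ml, cultured 24 h, then exposed to various drug concentrations; drug-containing medium renewed every 3 d. OD read at 450 nm after 9 days; percent cell death calculated; CC50 = concentration killing 50% of cells. Means of at least two experiments.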

[7] = Selectivity index, ratio of CC50 for human HepG2.2.15 cells to IC50 for Hepatitis B virus infected in human HepG2.2.15 cells assessed as inhibition of HBeAg secretion; assay type: functional
Method in brief: (§3)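 Selectivity index computed as CC50/IC50, with CC50 from cell death of HepG2.2.15 cells after 9 days of treatment (OD 450 nm) and IC50 from 50% inhibition of HBeAg or HBsAg secretion in the same cells; medium with drug renewed every 3 d.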

[8] = Cytotoxicity against human HepG2.2.15 cells assessed as cell death after 9 days by MTT assay; assay type: cell-based, HepG2 2.2.15; method in brief: as §2
[9] = system: Hepatitis B virus; assay: Antiviral activity against Hepatitis B virus infected in human HepG2.2.15 cells assessed as inhibition of HBeAg secretion at 75 uM after 3 days by ELISA; assay type: functional; details: HepG2 2.2.15, 72 h; method in brief: as §1
[10] = system: Hepatitis B virus; assay: Antiviral activity against Hepatitis B virus infected in human HepG2.2.15 cells assessed as inhibition of HBeAg secretion at 37.5 uM after 6 days by ELISA; assay type: functional; details: HepG2 2.2.15, 144 h; method in brief: as §1
[11] = system: Hepatitis B virus; assay: Antiviral activity against Hepatitis B virus infected in human HepG2.2.15 cells assessed as inhibition of HBeAg secretion at 75 uM after 6 days by ELISA; assay type: functional; details: HepG2 2.2.15, 144 h; method in brief: as §1
[12] = system: Hepatitis B virus; assay: Antiviral activity against Hepatitis B virus infected in human HepG2.2.15 cells assessed as inhibition of HBeAg secretion at 37.5 uM after 3 days by ELISA; assay type: functional; details: HepG2 2.2.15, 72 h; method in brief: as §1
[13] = system: Hepatitis B virus; assay: Antiviral activity against Hepatitis B virus infected in human HepG2.2.15 cells assessed as inhibition of HBsAg secretion at 37.5 uM after 9 days by ELISA; assay type: functional; details: HepG2 2.2.15, 216 h; method in brief: as §1
[14] = system: Hepatitis B virus; assay: Antiviral activity against Hepatitis B virus infected in human HepG2.2.15 cells assessed as inhibition of HBsAg secretion at 150 uM after 6 days by ELISA; assay type: functional; details: HepG2 2.2.15, 144 h; method in brief: as §1
[15] = system: Hepatitis B virus; assay: Antiviral activity against Hepatitis B virus infected in human HepG2.2.15 cells assessed as inhibition of HBsAg secretion at 300 uM after 9 days by ELISA; assay type: functional; details: HepG2 2.2.15, 216 h; method in brief: as §1
[16] = system: Hepatitis B virus; assay: Antiviral activity against Hepatitis B virus infected in human HepG2.2.15 cells assessed as inhibition of HBeAg secretion by ELISA; assay type: functional, organism-based; details: HepG2 2.2.15; method in brief: as §1
[17] = system: Hepatitis B virus; assay: Antiviral activity against Hepatitis B virus infected in human HepG2.2.15 cells assessed as cell survival at 300 uM after 9 days (reference value: 100%); assay type: functional; details: HepG2 2.2.15, 216 h; method in brief: as §2
[18] = system: Hepatitis B virus; assay: Antiviral activity against Hepatitis B virus infected in human HepG2.2.15 cells assessed as inhibition of HBsAg secretion at 150 uM after 9 days by ELISA; assay type: functional; details: HepG2 2.2.15, 216 h; method in brief: as §1
[19] = system: Hepatitis B virus; assay: Antiviral activity against Hepatitis B virus infected in human HepG2.2.15 cells assessed as inhibition of HBsAg secretion at 75 uM after 6 days by ELISA; assay type: functional; details: HepG2 2.2.15, 144 h; method in brief: as §1
[20] = system: Hepatitis B virus; assay: Antiviral activity against Hepatitis B virus infected in human HepG2.2.15 cells assessed as inhibition of HBsAg secretion by ELISA; assay type: functional, organism-based; details: HepG2 2.2.15; method in brief: as §1
[21] = system: Hepatitis B virus; assay: Antiviral activity against Hepatitis B virus infected in human HepG2.2.15 cells assessed as inhibition of HBeAg secretion at 37.5 uM after 9 days by ELISA; assay type: functional; details: HepG2 2.2.15, 216 h; method in brief: as §1
[22] = system: Hepatitis B virus; assay: Antiviral activity against Hepatitis B virus infected in human HepG2.2.15 cells assessed as inhibition of HBsAg secretion at 300 uM after 6 days by ELISA; assay type: functional; details: HepG2 2.2.15, 144 h; method in brief: as §1
[23] = system: Hepatitis B virus; assay: Antiviral activity against Hepatitis B virus infected in human HepG2.2.15 cells assessed as inhibition of HBsAg secretion at 75 uM after 3 days by ELISA; assay type: functional; details: HepG2 2.2.15, 72 h; method in brief: as §1
[24] = system: Hepatitis B virus; assay: Antiviral activity against Hepatitis B virus infected in human HepG2.2.15 cells assessed as inhibition of HBsAg secretion at 37.5 uM after 6 days by ELISA; assay type: functional; details: HepG2 2.2.15, 144 h; method in brief: as §1
[25] = system: Hepatitis B virus; assay: Antiviral activity against Hepatitis B virus infected in human HepG2.2.15 cells assessed as inhibition of HBeAg secretion at 300 uM after 6 days by ELISA; assay type: functional; details: HepG2 2.2.15, 144 h; method in brief: as §1
[26] = system: Hepatitis B virus; assay: Antiviral activity against Hepatitis B virus infected in human HepG2.2.15 cells assessed as cell survival at 150 uM after 9 days (reference value: 100%); assay type: functional; details: HepG2 2.2.15, 216 h; method in brief: as §2
[27] = system: Hepatitis B virus; assay: Antiviral activity against Hepatitis B virus infected in human HepG2.2.15 cells assessed as inhibition of HBeAg secretion at 300 uM after 9 days by ELISA; assay type: functional; details: HepG2 2.2.15, 216 h; method in brief: as §1
[28] = system: Hepatitis B virus; assay: Antiviral activity against Hepatitis B virus infected in human HepG2.2.15 cells assessed as cell survival at 75 uM after 9 days (reference value: 100%); assay type: functional; details: HepG2 2.2.15, 216 h; method in brief: as §2
[29] = system: Hepatitis B virus; assay: Antiviral activity against Hepatitis B virus infected in human HepG2.2.15 cells assessed as inhibition of HBeAg secretion at 75 uM after 9 days by ELISA; assay type: functional; details: HepG2 2.2.15, 216 h; method in brief: as §1
[30] = Selectivity index, ratio of CC50 for human HepG2.2.15 cells to IC50 for Hepatitis B virus infected in human HepG2.2.15 cells assessed as inhibition of HBsAg secretion; assay type: functional; method in brief: as §3
[31] = system: Hepatitis B virus; assay: Antiviral activity against Hepatitis B virus infected in human HepG2.2.15 cells assessed as inhibition of HBsAg secretion at 37.5 uM after 3 days by ELISA; assay type: functional; details: HepG2 2.2.15, 72 h; method in brief: as §1
[32] = system: Hepatitis B virus; assay: Antiviral activity against Hepatitis B virus infected in human HepG2.2.15 cells assessed as inhibition of HBeAg secretion at 150 uM after 3 days by ELISA; assay type: functional; details: HepG2 2.2.15, 72 h; method in brief: as §1
[33] = system: Hepatitis B virus; assay: Antiviral activity against Hepatitis B virus infected in human HepG2.2.15 cells assessed as inhibition of HBsAg secretion at 75 uM after 9 days by ELISA; assay type: functional; details: HepG2 2.2.15, 216 h; method in brief: as §1

O=C(/C=C/c1ccc2c(c1)OCO2)O/N=C/c1ccco1
inhibition at 300 µM [1]: 47.2%
inhibition at 300 µM [2]: 57.9%
inhibition at 150 µM [3]: 59.1%
inhibition at 150 µM [4]: 56.5%
inhibition at 150 µM [5]: 42.9%
viability at 37.5 µM [6]: 94.4%
Ratio CC50/IC50 [7]: 5.86
CC50 at 216 h [8]: 480 µM
inhibition at 75 µM [9]: 24.8%
inhibition at 37.5 µM [10]: 26%
inhibition at 75 µM [11]: 45.8%
inhibition at 37.5 µM [12]: 16.9%
inhibition at 37.5 µM [13]: 32.4%
inhibition at 150 µM [14]: 70.4%
inhibition at 300 µM [15]: 85.4%
IC50 [16]: 81.8 µM
viability at 300 µM [17]: 43%
inhibition at 150 µM [18]: 70.5%
inhibition at 75 µM [19]: 54.6%
IC50 [20]: 64.6 µM
inhibition at 37.5 µM [21]: 30.3%
inhibition at 300 µM [22]: 79.5%
inhibition at 75 µM [23]: 31.2%
inhibition at 37.5 µM [24]: 31.5%
inhibition at 300 µM [25]: 71%
viability at 150 µM [26]: 73.8%
inhibition at 300 µM [27]: 86.7%
viability at 75 µM [28]: 85.5%
inhibition at 75 µM [29]: 47%
Ratio CC50/IC50 [30]: 7.42
inhibition at 37.5 µM [31]: 22.3%
inhibition at 150 µM [32]: 35.2%
inhibition at 75 µM [33]: 59.5%
